Source: ChEMBL document CHEMBL1255444, “In vitro antibacterial activities of JNJ-Q2, a new broad-spectrum fluoroquinolone” (Antimicrob Agents Chemother, 2010)
≈ marks a conversion by molar mass, not a printed value.

Tests used:
Assay type in all cases: functional
Enterococcus faecium = experiment: Antibacterial activity against Enterococcus faecium by broth microdilution method
Procedure, shortened: (§1)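 MICs by CLSI M07-A7 broth microdilution in cation-adjusted Mueller-Hinton medium. For S. pneumoniae the medium was supplemented with 5% lysed horse blood. CLSI quality control strains were run alongside as appropriate.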

Staphylococcus aureus [1] = experiment: Antibacterial activity against methicillin-resistant Staphylococcus aureus isolate OC8532 harboring wild type quinolone resistance-determining region by agar dilution method
Procedure, shortened: (§2)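 CLSI agar dilution MIC on cation-adjusted Mueller-Hinton medium. These were the MIC values used for the resistance studies, and CLSI quality-control strains were included as appropriate.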

Staphylococcus aureus [2] = experiment: Antibacterial activity against methicillin-resistant Staphylococcus aureus by broth microdilution method
Procedure, shortened: (§3)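 CLSI M07-A7 broth microdilution MIC. Medium was cation-adjusted Mueller-Hinton broth. For S. pneumoniae it was Mueller-Hinton supplemented with 5% lysed horse blood. CLSI quality-control strains were included as appropriate.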

Citrobacter freundii = experiment: Antibacterial activity against Citrobacter freundii by broth microdilution method; procedure, shortened: as §1
Haemophilus influenzae = experiment: Antibacterial activity against Haemophilus influenzae by broth microdilution method; procedure, shortened: as §1
Streptococcus pneumoniae = experiment: Antibacterial activity against ciprofloxacin-resistant Streptococcus pneumoniae by broth microdilution method; procedure, shortened: as §3
Enterococcus faecalis = experiment: Antibacterial activity against Enterococcus faecalis ATCC 29212 by broth microdilution method; procedure, shortened: as §1
Moraxella catarrhalis = experiment: Antibacterial activity against Moraxella catarrhalis by broth microdilution method; procedure, shortened: as §1
Staphylococcus aureus [3] = experiment: Antibacterial activity against methicillin-resistant Staphylococcus aureus isolate OC15425 harboring gyrA S84L and parC S80F mutant gene by agar dilution method
Procedure, shortened: (§4)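 MICs for the resistance-selection studies were determined by CLSI agar dilution on Mueller-Hinton medium. For S. pneumoniae the medium was supplemented with 5% lysed horse blood. For MRSA fluctuation-assay strains an arithmetic agar dilution scheme was used for a more precise MIC.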

Providencia stuartii = experiment: Antibacterial activity against Providencia stuartii by broth microdilution method; procedure, shortened: as §1
[4] = system: Staphylococcus epidermidis; experiment: Antibacterial activity against methicillin-susceptible Staphylococcus epidermidis by broth microdilution method
Staphylococcus aureus [5] = experiment: Antibacterial activity against methicillin-resistant Staphylococcus aureus isolate OC8525 harboring wild type quinolone resistance-determining region by agar dilution method; procedure, shortened: as §2
Staphylococcus aureus [6] = experiment: Antibacterial activity against methicillin-resistant Staphylococcus aureus isolate OC11150 harboring gyrA S84L and parC S80Y mutant gene by agar dilution method; procedure, shortened: as §4
Pseudomonas aeruginosa = experiment: Antibacterial activity against Pseudomonas aeruginosa ATCC 27853 by broth microdilution method; procedure, shortened: as §1
Escherichia coli = experiment: Antibacterial activity against ciprofloxacin-resistant Escherichia coli by broth microdilution method; procedure, shortened: as §3
[7] = system: Staphylococcus epidermidis; experiment: Antibacterial activity against methicillin-, ciprofloxacin-resistant Staphylococcus epidermidis by broth microdilution method
Staphylococcus aureus [8] = experiment: Antibacterial activity against Staphylococcus aureus […] by broth microdilution method; procedure, shortened: as §3
Serratia marcescens = experiment: Antibacterial activity against Serratia marcescens by broth microdilution method; procedure, shortened: as §1
Streptococcus pyogenes = experiment: Antibacterial activity against Streptococcus pyogenes by broth microdilution method; procedure, shortened: as §1
[9] = system: Staphylococcus epidermidis; experiment: Antibacterial activity against methicillin-resistant Staphylococcus epidermidis by broth microdilution method
Streptococcus agalactiae = experiment: Antibacterial activity against Streptococcus agalactiae by broth microdilution method; procedure, shortened: as §1
[10] = Antibacterial activity against Streptococcus sp. group C by broth microdilution method
Procedure, shortened: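 MICs by broth microdilution following CLSI M07-A7 in cation-adjusted Mueller-Hinton medium, using isolates from the J&JPRD culture collection. CLSI quality control strains were included as appropriate.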

Staphylococcus aureus [11] = experiment: Antibacterial activity against methicillin-, ciprofloxacin-resistant Staphylococcus aureus by broth microdilution method; procedure, shortened: as §3
Proteus mirabilis = experiment: Antibacterial activity against Proteus mirabilis by broth microdilution method; procedure, shortened: as §1
Klebsiella aerogenes = experiment: Antibacterial activity against Enterobacter aerogenes by broth microdilution method; procedure, shortened: as §1

O=C(O)c1cn(C2CC2)c2cc(N3CCNCC3)c(F)cc2c1=O [CIPROFLOXACIN] gave an MIC50 (Enterococcus faecium) of 4 µg/mL (≈ 12.1 µM), an MIC90 (Enterococcus faecium) of over 16 µg/mL and an MIC (Staphylococcus aureus [1]) of 0.6 µg/mL (≈ 1.81 µM). It also gave an MIC50 (Staphylococcus aureus [2]) of 16 µg/mL (≈ 48.3 µM), an MIC90 (Staphylococcus aureus [2]) of over 32 µg/mL and an MIC50 (Citrobacter freundii) of 2 µg/mL (≈ 6.04 µM). It also gave an MIC90 (Citrobacter freundii) of over 4 µg/mL, an MIC (Haemophilus influenzae) of 0.008 µg/mL (≈ 0.0241 µM) and an MIC50 (Haemophilus influenzae) of 0.008 µg/mL (≈ 0.0241 µM). It also gave an MIC90 (Haemophilus influenzae) of 0.015 µg/mL (≈ 0.0453 µM), an MIC50 (Streptococcus pneumoniae) of 32 µg/mL (≈ 96.6 µM) and an MIC90 (Streptococcus pneumoniae) of 64 µg/mL (≈ 193 µM). It also gave an MIC50 (Enterococcus faecalis) of 1 µg/mL (≈ 3.02 µM), an MIC90 (Enterococcus faecalis) of over 16 µg/mL and an MIC50 (Moraxella catarrhalis) of 0.06 µg/mL (≈ 0.181 µM). The MIC90 (Moraxella catarrhalis) was 0.06 µg/mL (≈ 0.181 µM), the MIC (Staphylococcus aureus [3]) was 12 µg/mL (≈ 36.2 µM) and the MIC50 (Providencia stuartii) was 32 µg/mL (≈ 96.6 µM). The MIC90 (Providencia stuartii) was 64 µg/mL (≈ 193 µM), the MIC50 [4] was 0.25 µg/mL (≈ 0.754 µM) and the MIC90 [4] was 0.5 µg/mL (≈ 1.51 µM). For the same compound, the MIC (Staphylococcus aureus [5]) was 3 µg/mL (≈ 9.05 µM), the MIC (Staphylococcus aureus [6]) was 12 µg/mL (≈ 36.2 µM) and the MIC50 (Pseudomonas aeruginosa) was 0.25 µg/mL (≈ 0.754 µM). It also gave an MIC90 (Pseudomonas aeruginosa) of 0.5 µg/mL (≈ 1.51 µM), an MIC50 (Escherichia coli) of 64 µg/mL (≈ 193 µM) and an MIC90 (Escherichia coli) of 256 µg/mL (≈ 773 µM). It also gave an MIC50 [7] of 64 µg/mL (≈ 193 µM), an MIC90 [7] of 128 µg/mL (≈ 386 µM) and an MIC50 (Staphylococcus aureus [8]) of 16 µg/mL (≈ 48.3 µM). It also gave an MIC90 (Staphylococcus aureus [8]) of over 32 µg/mL, an MIC50 (Serratia marcescens) of 0.12 µg/mL (≈ 0.362 µM) and an MIC90 (Serratia marcescens) of 0.25 µg/mL (≈ 0.754 µM). It also gave an MIC50 (Streptococcus pyogenes) of 0.5 µg/mL (≈ 1.51 µM), an MIC90 (Streptococcus pyogenes) of 1 µg/mL (≈ 3.02 µM) and an MIC50 [9] of 16 µg/mL (≈ 48.3 µM). The MIC90 [9] was 64 µg/mL (≈ 193 µM), the MIC50 (Streptococcus agalactiae) was 1 µg/mL (≈ 3.02 µM) and the MIC90 (Streptococcus agalactiae) was 1 µg/mL (≈ 3.02 µM). For the same compound, the MIC50 [10] was 0.25 µg/mL (≈ 0.754 µM), the MIC90 [10] was 1 µg/mL (≈ 3.02 µM) and the MIC50 (Staphylococcus aureus [11]) was over 32 µg/mL. The MIC90 (Staphylococcus aureus [11]) was 32 µg/mL (≈ 96.6 µM), the MIC50 (Proteus mirabilis) was 0.03 µg/mL (≈ 0.0905 µM) and the MIC90 (Proteus mirabilis) was 0.06 µg/mL (≈ 0.181 µM). For the same compound, the MIC50 (Klebsiella aerogenes) was 0.03 µg/mL (≈ 0.0905 µM) and the MIC90 (Klebsiella aerogenes) was 0.03 µg/mL (≈ 0.0905 µM).
